TRPC6 inh: mouse TRPC6 channel inhibitors, primary screen, cell-based, HEK293, membrane potential dye; Short transient receptor potential channel 6 (Mus musculus), Q61143; ACh-evoked depolarization; stronger effect = lower value; B-score at 10 µM; 310,000 compounds, 1.1% hits; AID 2553, 2010;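 active = B-score under library mean minus 3 SD, initial fluorescence not abnormally high, positive integrated signal ratio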;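 note: B-score derived from integrated fluorescence ratio over the kinetic read; more negative B-score means stronger inhibition of depolarization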
TRPC4 potent: positive allosteric modulators of TRPC4, primary screen, cell-based, mouse TRPC4beta, HEK293 mu-opioid, Fluo-4 calcium. Short transient receptor potential channel 4 (Mus musculus), Q9QUQ5. DAMGO EC20, Fluo-4 Ca2+ flux; stronger effect = higher value. B-score at 10 µM. 310,000 compounds, 0.42% hits;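 active = B-score of calcium response area above 5 SD of library B-scores, with initial fluorescence ratio within 5 SD of library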
Target sequence (Q9QUQ5 whole entry, looked up): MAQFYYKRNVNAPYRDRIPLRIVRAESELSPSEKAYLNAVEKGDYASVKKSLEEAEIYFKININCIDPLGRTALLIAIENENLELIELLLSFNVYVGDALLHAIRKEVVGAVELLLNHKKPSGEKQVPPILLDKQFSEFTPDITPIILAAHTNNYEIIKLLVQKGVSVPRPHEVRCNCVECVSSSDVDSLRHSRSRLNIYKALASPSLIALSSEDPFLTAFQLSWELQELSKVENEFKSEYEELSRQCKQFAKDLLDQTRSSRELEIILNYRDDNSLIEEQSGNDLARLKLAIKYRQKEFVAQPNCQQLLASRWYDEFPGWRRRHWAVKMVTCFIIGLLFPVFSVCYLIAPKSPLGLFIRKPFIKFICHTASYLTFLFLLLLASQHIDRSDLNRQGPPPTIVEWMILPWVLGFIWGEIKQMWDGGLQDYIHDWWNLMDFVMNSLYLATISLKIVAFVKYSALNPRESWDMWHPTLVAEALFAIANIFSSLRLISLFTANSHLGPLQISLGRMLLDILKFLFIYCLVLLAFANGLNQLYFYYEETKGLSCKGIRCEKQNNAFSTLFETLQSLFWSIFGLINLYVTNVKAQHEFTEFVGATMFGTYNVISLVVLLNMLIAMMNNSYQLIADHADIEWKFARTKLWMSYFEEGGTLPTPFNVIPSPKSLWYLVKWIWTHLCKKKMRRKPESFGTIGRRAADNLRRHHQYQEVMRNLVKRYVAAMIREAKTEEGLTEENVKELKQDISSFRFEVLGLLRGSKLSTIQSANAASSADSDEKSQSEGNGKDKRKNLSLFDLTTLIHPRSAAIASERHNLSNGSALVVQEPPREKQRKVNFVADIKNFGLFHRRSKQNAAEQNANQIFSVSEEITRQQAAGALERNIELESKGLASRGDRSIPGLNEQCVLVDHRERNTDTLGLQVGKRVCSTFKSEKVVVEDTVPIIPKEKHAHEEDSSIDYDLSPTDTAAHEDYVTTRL
Pemphigus Ab inh: inhibitors of pemphigus antibody binding to DSG3, primary screen, biochemical, bead-based, flow cytometry, scFv-GFP. Desmoglein-3 (Homo sapiens), P32926. DSG3-coupled beads, scFv-anti-DSG3-GFP binding; stronger effect = lower value. binding (percent of control), % at 10 µM. 310,000 compounds, 0.48% hits;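 active = binding more than 3 SD below its plate's average and above zero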
TRPC4 agonist: activators of mouse TRPC4 channel, primary screen, Fluo4 calcium, HEK293 TRPC4beta/mu-opioid cells; B-score at 10 µM; 310,000 compounds, 0.49% hits; Fluo4 calcium fluorescence; stronger effect = higher value; AID 2237, 2010; Short transient receptor potential channel 4 (Mus musculus), Q9QUQ5;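 active = B-score above 5 SD of library B-scores, and initial fluorescence ratio not above library mean plus 5 SD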;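 note: positive B-score marks a calcium rise read as TRPC4 activation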
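Test system: HEK293 cells stably co-expressing mouse TRPC4beta and mu-opioid receptor | Schedule: Fluo4 dye loading 45 min at room temperature, 110 s recording | Measured by: Kinetic Fluo4 calcium fluorescence, 5 s baseline at 1 Hz | Evaluation: B score of integrated ratio | Controls: Buffer (low) and maximal DAMGO (high)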
TRPC6 activator: mouse TRPC6 channel activators, primary screen, cell-based, HEK293, membrane potential dye | Short transient receptor potential channel 6 (Mus musculus), Q61143 | HEK293-TRPC6 membrane potential dye fluorescence; stronger effect = higher value | B-score at 10 µM | 310,000 compounds, 0.13% hits;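 active = B-score of the integrated fluorescence ratio above library mean plus 3 SD, and starting fluorescence ratio within library mean plus 5 SD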;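 note: higher score means more depolarization so channel activation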
TRPC4 inh: inhibitors of mouse TRPC4 channel, primary screen, Fluo4 calcium, HEK293 TRPC4beta/mu-opioid cells | DAMGO-evoked Fluo4 calcium flux; stronger effect = lower value | B-score at 10 µM | 300,000 compounds, 0.39% hits | AID 2247, 2010;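 active = B-score over 3 SD under the library average, no early fluorescence shift, positive overall ratio signal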
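Test system – stable TRPC4beta/mu-opioid receptor HEK293 cells · Probe or stimulus – DAMGO, a submaximal dose followed by a maximal one · Dosing – one concentration per compound · Signal – Fluo4 calcium fluorescence by kinetic imaging, 5 s 1 Hz baseline · Evaluation – per-well B score of integrated baseline-normalized Fluo4 ratio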
TRPC4 sel inh 2: second check of whether TRPC6 inhibitors also affect mouse TRPC4. shares compounds with TRPC6 inh. HEK293 TRPC4/MOR, membrane potential dye fluorescence; channel activated by saturating DAMGO dose. inhibition, % at 10 µM. 920 compounds, 42% hits;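 active = compounds whose fluorescence signal differed from control wells by over 3 SD, either direction, in both duplicate plates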
TRPC4 spec: mouse TRPC4 modulation by TRPC6 hits, confirmation, selectivity assay for TRPC6 inhibitor project, cell-based, HEK293 TRPC4/mu-opioid, membrane potential dye; shares compounds with TRPC6 inh; membrane potential fluorescence; activity change, negative = inhibition, % at 10 µM; 920 compounds, 61% hits; AID 2777, 2010;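 active = rise or fall in signal beyond 3 SD of buffer-only wells in both replicate plates, either sign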;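 note: integrated kinetic ratio of fluorescence range over baseline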
HEK293 MPD ctr 2-1: nonspecific membrane potential effects, parental HEK293, confirmation, counter-screen for TRPC6 inhibitor project, cell-based, second counter screen; signal change vs control, % at 10 µM; parental HEK293 membrane potential dye fluorescence; maximal acetylcholine challenge after compound addition; AID 2779, 2010; shares compounds with TRPC6 inh; 920 compounds, 31% hits;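 active = membrane potential signal moving either way by over 3 SD of the maximum-effect control, in both duplicate plates, meaning non-specific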
HEK293 MPD ctr-1: membrane potential modulation in parental HEK293, confirmation, counter-screen for TRPC6 inhibitor project, cell-based; shares compounds with TRPC6 inh; parental HEK293 membrane potential dye fluorescence; 920 compounds, 60% hits; AID 2780, 2010; membrane potential signal change, % at 10 µM;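 active = membrane potential signal shifting up or down by more than 3 SD of buffer-only wells, on both duplicate plates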
HEK293 MPD ctr-2: parental HEK293 membrane potential modulation, confirmation, counter-screen for TRPC6 modulator project, cell-based. shares compounds with TRPC6 inh. membrane potential dye fluorescence. membrane potential signal change, % at 10 µM. 2,400 compounds, 51% hits. AID 488924, 2010;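 active = membrane potential signal moves up or down beyond 5 SD from buffer-only wells, on both duplicate plates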
HEK293 MPD ctr 2-2: second check of TRPC6 modulator effects in parental HEK293 cells. shares compounds with TRPC6 inh. membrane potential dye fluorescence; after compound, maximal acetylcholine stimulation. inhibition, % at 10 µM. 2,400 compounds, 14% hits. AID 488926;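 active = membrane potential signal drops by more than 5 SD from the mean control signal, in both duplicate plates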
TRPC4/MOR mod: TRPC4 modulation by TRPC6 hit compounds, confirmation, selectivity assay for TRPC6 modulator project, cell-based, HEK293 TRPC4/mu-opioid, membrane potential dye, mouse; shares compounds with TRPC6 inh; 2,400 compounds, 69% hits; membrane potential fluorescence; percent change from control (negative = decrease, positive = increase), % at 10 µM;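 active = membrane potential signal moved up or down beyond 5 SD of buffer control wells, in both duplicate plates, actives on both sides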
TRPC4/MOR inh 2: second check of whether TRPC6 modulators also affect mouse TRPC4 | shares compounds with TRPC6 inh | HEK293 TRPC4/mu-opioid, membrane potential dye fluorescence; stimulated with maximal-effect DAMGO | inhibition, % at 10 µM | 2,400 compounds, 55% hits;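 active = drop in membrane potential signal beyond 5 SD of the control wells in both duplicate plates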;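 note: TRPC4 counter screen for TRPC6 hits run under conditions tuned for TRPC6 not TRPC4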
TRPC6 inh conf: mouse TRPC6 channel inhibitors, confirmation, HEK293 cells, membrane potential dye, duplicate; shares compounds with TRPC6 inh; ACh-evoked depolarization; inhibition, % at 10 µM; 3,300 compounds, 43% hits; AID 488960, 2010;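 active = fluorescence ratio falls more than 5 SD below the full-stimulation control mean, in both duplicate runs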;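 note: integrated fluorescence ratio of peak minus minimum over baseline after agonist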
TRPC6 act conf: mouse TRPC6 channel activators, confirmation, HEK293 cells, membrane potential dye, duplicate; 2,800 compounds, 11% hits; shares compounds with TRPC6 inh; AID 488961, 2010; activation, % at 10 µM; HEK293-TRPC6 membrane potential dye fluorescence, FDSS;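 active = ratio signal rise beyond 5 SD above unstimulated control wells' mean, seen in both duplicate runs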
A number is an active result; – = inactive; · = no result shown. Only some compounds are listed: those with a hit (about 2.5% of all), similar ones and a draw of the others.

SMILES | TRPC6 inh | TRPC4 potent | Pemphigus Ab inh | TRPC4 agonist | TRPC6 activator | TRPC4 inh | HEK293 MPD ctr-2 | HEK293 MPD ctr 2-2 | TRPC4/MOR mod | TRPC4/MOR inh 2 | TRPC6 inh conf | TRPC6 act conf | others
O=C(CCN1CCOCC1)N1CCCC(Nc2cccc(F)c2)C1 (configuration not stated) | – | – | – | – | – | – | · | · | · | · | · | ·
Cc1ccccc1Nc1c(-c2cccnc2)nc2ccc(Br)cn12 | – | – | – | – | – | – | · | · | · | · | · | ·
CCc1ccc(OS(=O)(=O)c2cn(C)c(=O)n(C)c2=O)cc1 | – | – | · | – | – | – | · | · | · | · | · | ·
CC(C)CN(CCNC(=O)CN1N=C(c2ccc(Cl)cc2)CCC1=O)CC(C)C | – | – | – | – | – | – | · | · | · | · | · | ·
COc1ccccc1C(=O)NCC(=O)OCC(=O)Nc1ccc2[nH]c(=O)[nH]c2c1 | – | – | – | – | – | – | · | · | · | · | · | ·
CCOc1ccccc1OCCC(=O)NNC(=O)Cn1nc(C)cc1C | – | – | – | – | – | – | · | · | · | · | · | ·
CCN(CC)CCOc1ccc(/C(=C(\Cl)c2ccccc2)c2ccccc2)cc1 | – | – | – | – | – | – | · | · | · | · | · | ·
CCOC(=O)C1CCCN(C(=O)COc2ccc(S(=O)(=O)N(CC)c3ccccc3)cc2)C1 (configuration not stated) | – | – | – | – | – | – | · | · | · | · | · | ·
c1ccc(-c2nc(N3CCNCC3)nc3ccccc23)cc1 | -8.02 | 18 | – | – | – | – | · | · | · | · | – | – | TRPC4 sel inh 2=39.5%;TRPC4 spec=–;HEK293 MPD ctr 2-1=–;HEK293 MPD ctr-1=4.7%
N=C(SC1CC(=O)N(c2ccc(F)cc2)C1=O)N1N=C(c2ccccc2)CC1c1ccccc1 (configuration not stated) | -7.7 | – | – | – | – | – | · | · | · | · | – | – | TRPC4 sel inh 2=–;TRPC4 spec=–;HEK293 MPD ctr 2-1=–;HEK293 MPD ctr-1=–
CC(C)(C)OC(=O)NC(CNCc1ccccc1)Cc1ccccc1 (configuration not stated) | -5.33 | – | – | – | – | – | 136.0% | – | 24.5% | 34.0% | – | ·
Cc1ccc(C)c(NC(=O)CCC(=O)N2CCOc3ccccc32)c1 | – | – | – | – | – | – | · | · | · | · | · | ·
Cc1ccc(CN2CCNC(=O)C2CC(=O)NCCCn2nnc3ccccc32)cc1 (configuration not stated) | · | · | – | · | · | · | · | · | · | · | · | ·
CCOc1ccc(N(C)S(=O)(=O)c2ccc3[nH]cc(C(=O)NCC(OC)OC)c(=O)c3c2)cc1 | -5.5 | – | – | – | – | – | – | – | – | – | – | –
COc1ccc(Nc2cc(C)nc3c(C)cccc23)cc1OC | -5 | – | – | – | – | – | -145% | – | -30% | 55% | 44% | –
N#Cc1c(-n2cccc2/C=N/O)sc2c1CCCC2 | -6.6 | – | – | – | – | – | · | · | · | · | 60% | · | TRPC4 sel inh 2=–;TRPC4 spec=20%;HEK293 MPD ctr 2-1=-30%;HEK293 MPD ctr-1=18%
COC(=O)c1ccc(NC(=O)c2snnc2-c2ccccc2)cc1 | -7.33 | – | – | – | – | – | · | · | · | · | 92.8% | · | TRPC4 sel inh 2=–;TRPC4 spec=–;HEK293 MPD ctr 2-1=–;HEK293 MPD ctr-1=–
Cc1ccc2c(c1)N(C(=O)CCC(=O)NCC(C)c1ccccc1)CC(C)O2 (configuration not stated) | – | – | – | – | – | – | · | · | · | · | · | ·
COc1ccc(CCNC(=O)c2cc3c(=O)n4ccccc4nc3n(CC3CCCO3)c2=N)cc1OC (configuration not stated) | -5.05 | – | – | – | – | – | 106.0% | – | 12.5% | – | 45.5% | ·
CN(C)CCNC(=O)c1ccc2c(c1)N(Cc1ccc(F)cc1)CCS2 | -6.41 | – | – | – | – | – | – | – | – | 73.5% | 66.0% | –
Cc1cc(N2CCN(C)CC2)nc2ccc(NC(=O)c3ccc(Br)o3)cc12 | -6.27 | – | · | – | – | – | -100.0% | – | – | 80.0% | 67.0% | –
O=C(c1ccc(-c2ccccc2Cl)o1)N1CCCCCCC1 | · | · | – | · | · | · | · | · | · | · | · | ·
Cc1cc(C)nc(/N=C(\N)Nc2cc([N+](=O)[O-])ccc2C)n1 | -7.1 | – | · | – | – | – | -166% | – | -28% | 48% | 58% | –
Cc1ccc(C(=O)C2=C(O)C(=O)N(Cc3cccnc3)C2c2ccc(Br)cc2)o1 (configuration not stated) | – | – | · | – | – | – | · | · | · | · | · | ·
CC1=CCC(/C=N\Nc2nnc3c(n2)[nH]c2ccccc23)CC1 (configuration not stated) | – | – | · | – | – | – | · | · | · | · | · | ·
